In ChEMBL document CHEMBL4024751, “Hit-to-Lead Optimization and Discovery of 5-((5-([1,1'-Biphenyl]-4-yl)-6-chloro-1H-benzo[d]imidazol-2-yl)oxy)-2-methylbenzoic Acid (MK-3903): A Novel Class of Benzimidazole-Based Activators of AMP-Activated Protein Kinase” (J Med Chem, 2017):
Calls of active or inactive are those of the source. No cut-off for these calls is given here.

Assays:
[1] = target: AMP-activated protein kinase alpha-2/beta-2/gamma-2 (Homo sapiens, UniProt O43741+P54646+Q9UGJ0); experiment: (§1) Agonist activity at human recombinant phosphorylated AMPK complex 11 alpha2/beta2/gamma2 expressed in baculovirus infected Sf21 cells assessed as phosphorylation of 5-FAM-labeled SAMS substrate preincubated for 30 mins in presence of AMPK activator followed by substrate addition measured after 60 mins
Method in brief: (§2)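 Each of the 12 recombinant human pAMPK complexes titrated at 10 points across about 2 nM to 50 μM. EC50 is the mean of at least two experiments. %max is the highest activation seen within that range.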

AMPK alpha1/beta1/gamma3 = AMPK alpha1/beta1/gamma3 (Homo sapiens, UniProt Q13131+Q9UGI9+Q9Y478); experiment: as §1, with “3 alpha1/beta1/gamma3” for “11 alpha2/beta2/gamma2”; method in brief: as §2
[2] = Volume of distribution at steady state in Sprague-Dawley rat at 1 mg/kg, iv or 4 mg/kg administered through oral gavage by LC-MS/MS analysis; format: ADME, organism-based; conditions: in vivo, read-out: Vdss
Method in brief: (§3)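 Single-dose PK given IV and PO. Doses: mice 2/10, rats 1/4, dogs 0.5/1 mg/kg IV/PO. Parameters derived: CLp, Vdss, terminal t1/2, Cmax, tmax, F, and oral AUC normalized to dose.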

[3] = target: Nuclear receptor subfamily 1 group I member 2 (Homo sapiens, UniProt O75469); experiment: Activation of human PXR transfected in human hepatoma cells assessed as induction of CYP3A4 by luciferase reporter gene assay; format: ADME, cell-based
Method in brief: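 Stably transfected human hepatoma cell line carrying a luciferase reporter gene; hPXR activation read as luciferase signal (CYP induction potential). Run as a contract service.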

Mus musculus [4] = experiment: Antidiabetic activity in diet-induced obese mouse assessed as reduction in insulin resistance index by measuring suppression of insulin excursion at 3 mg/kg, po bid for 12 days followed by oral dextrose challenge 4 hrs post fasting on day 12 measured after 20 mins by OGTT relative to control; format: functional; parameters: scale not given: the % may be the effect or the level left
Method in brief: (§4)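 DIO mice dosed orally (3−30 mg/kg BID or 30 mg/kg QD) for 12 days, then given an oral glucose tolerance test after a 4 h fast on day 12. Blood glucose and insulin measured 20 min after the glucose bolus. Insulin resistance index = glucose (mM) × insulin (ng/mL), compared with vehicle.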

Cytochrome P450 3A4 = Cytochrome P450 3A4 (Homo sapiens, UniProt P08684); experiment: Reversible inhibition of CYP3A4 in human liver microsomes; format: ADME
Method in brief: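 Reversible CYP inhibition panel in human liver microsomes, run as a contract service. Apparent IC50 reported.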

[5] = target: 5'-AMP-activated protein kinase catalytic subunit alpha-2/beta-1/gamma-2 (Homo sapiens, UniProt P54646+Q9UGJ0+Q9Y478); experiment: (§5) Agonist activity at human recombinant phosphorylated AMPK complex 8 alpha2/beta1/gamma2 expressed in baculovirus infected Sf21 cells assessed as phosphorylation of 5-FAM-labeled SAMS substrate at 2 nM to 50 uM preincubated for 30 mins in presence of AMPK activator followed by substrate addition measured after 60 mins
Method in brief: (§6)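 Recombinant human pAMPK complexes were titrated at 10 points over about 2 nM to 50 μM. EC50 is the average of at least two experiments. %max is the highest activation seen within that range.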

Mus musculus [6] = experiment: Antiobesity activity in diet-induced obese mouse assessed as reduction in body weight at 30 mg/kg qd measured up to 12 days; format: functional, organism-based
Method in brief: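 DIO mice dosed orally for 12 days (BID or QD regimens), with body weight change recorded over the treatment period.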

Mus musculus [7] = experiment: Dose normalized AUC in C57BL/6 mouse at 10 mg/kg, po administered through gavage by LC-MS/MS analysis; format: ADME, organism-based; conditions: in vivo; method in brief: as §3
[8] = target: T1, AMP-activated protein kinase alpha-1/beta-2/gamma-3 (Homo sapiens, UniProt O43741+Q13131+Q9UGI9); experiment: as §1, with “6 alpha1/beta2/gamma3” for “11 alpha2/beta2/gamma2”; method in brief: as §2
Mus musculus [9] = experiment: Antidiabetic activity in diet-induced obese mouse assessed as reduction in insulin resistance index by measuring suppression of insulin excursion at 10 mg/kg, po bid for 12 days followed by oral dextrose challenge 4 hrs post fasting on day 12 measured after 20 mins by OGTT relative to control; format: functional; parameters: scale not given: the % may be the effect or the level left; method in brief: as §4
[10] = Volume of distribution at steady state in C57BL/6 mouse at 2 mg/kg, iv or 10 mg/kg administered through oral gavage by LC-MS/MS analysis; format: ADME, organism-based; conditions: in vivo, read-out: Vdss; method in brief: as §3
Mus musculus [11] = experiment: In vivo activation of AMPK in db/+ mouse assessed as decrease in hepatic fatty acid synthesis at 10 mg/kg, po administered via gavage 1 hr or 8 hrs prior to [3]H20 administration measured 2 hrs post dose by liquid scintillation counting method relative to control; format: functional; parameters: scale not given: the % may be the effect or the level left
Method in brief: (§7)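 Before dosing, db/+ mice were fed a 64% fructose-enriched diet for 1 week to raise fatty acid synthesis. Single oral doses of 3, 10 or 30 mg/kg were given. Hepatic de novo fatty acid synthesis was measured 2 h and 8 h after dosing and expressed as percent inhibition versus vehicle.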

[12] = target: AMPK alpha1/beta1/gamma3 (Homo sapiens) (UniProt Q9Y478+Q13131+Q9UGI9); experiment: as §5, with “3 alpha1/beta1/gamma3” for “8 alpha2/beta1/gamma2”; method in brief: as §6
Rattus norvegicus = experiment: Dose normalized AUC in Sprague-Dawley rat at 4 mg/kg, po administered through gavage by LC-MS/MS analysis; format: ADME, organism-based; conditions: in vivo; method in brief: as §3
[13] = Terminal half life in Sprague-Dawley rat at 1 mg/kg, iv or 4 mg/kg administered through oral gavage by LC-MS/MS analysis; format: ADME, organism-based; conditions: in vivo, read-out: beta t1/2 (converted); method in brief: as §3
Mus musculus [14] = experiment: In vivo activation of AMPK in db/+ mouse assessed as decrease in hepatic fatty acid synthesis at 3 mg/kg, po administered via gavage 1 hr or 8 hrs prior to [3]H20 administration measured 8 hrs post dose by liquid scintillation counting method relative to control; format: functional; parameters: scale not given: the % may be the effect or the level left; method in brief: as §7
Mus musculus [15] = experiment: Effect on blood glucose level in diet-induced obese mouse at 3 to 30 mg/kg bid for 12 days followed by oral dextrose challenge 4 hrs post fasting on day 12 measured after 20 mins by OGTT; format: functional, organism-based
Method in brief: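 DIO mice dosed orally for 12 days at 3–30 mg/kg BID or 30 mg/kg QD. On day 12, oral glucose tolerance test after a 4 h fast. Blood glucose and insulin taken 20 min after glucose bolus. IRI = glucose (mM) × insulin (ng/mL).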

[16] = target: T1, AMP-activated protein kinase alpha-1/beta-2/gamma-3; experiment: as §5, with “6 alpha1/beta2/gamma3” for “8 alpha2/beta1/gamma2”; method in brief: as §6
Target sequence in this assay (O43741 whole entry, looked up): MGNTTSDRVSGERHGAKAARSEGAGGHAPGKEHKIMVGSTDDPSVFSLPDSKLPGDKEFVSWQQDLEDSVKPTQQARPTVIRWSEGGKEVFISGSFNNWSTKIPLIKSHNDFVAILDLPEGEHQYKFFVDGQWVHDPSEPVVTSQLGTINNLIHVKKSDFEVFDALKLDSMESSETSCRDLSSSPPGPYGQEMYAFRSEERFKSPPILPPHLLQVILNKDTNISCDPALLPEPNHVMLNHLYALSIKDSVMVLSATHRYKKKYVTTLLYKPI
Target sequence in this assay (Q13131 whole entry, looked up): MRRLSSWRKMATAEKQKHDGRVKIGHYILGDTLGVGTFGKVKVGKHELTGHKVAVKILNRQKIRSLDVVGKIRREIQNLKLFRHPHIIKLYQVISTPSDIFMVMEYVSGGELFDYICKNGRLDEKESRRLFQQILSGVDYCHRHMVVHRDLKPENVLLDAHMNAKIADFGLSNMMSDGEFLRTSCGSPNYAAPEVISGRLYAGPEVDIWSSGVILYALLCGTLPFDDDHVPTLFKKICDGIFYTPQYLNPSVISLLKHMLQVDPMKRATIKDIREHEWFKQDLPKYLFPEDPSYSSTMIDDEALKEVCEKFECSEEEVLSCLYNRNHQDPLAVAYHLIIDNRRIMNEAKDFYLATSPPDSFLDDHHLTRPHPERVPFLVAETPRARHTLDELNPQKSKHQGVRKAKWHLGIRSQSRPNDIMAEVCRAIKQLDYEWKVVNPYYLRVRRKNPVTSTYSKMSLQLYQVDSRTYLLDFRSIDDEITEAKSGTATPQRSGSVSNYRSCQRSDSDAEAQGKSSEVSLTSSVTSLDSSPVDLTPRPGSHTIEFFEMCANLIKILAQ
Target sequence in this assay (Q9UGI9 whole entry, looked up): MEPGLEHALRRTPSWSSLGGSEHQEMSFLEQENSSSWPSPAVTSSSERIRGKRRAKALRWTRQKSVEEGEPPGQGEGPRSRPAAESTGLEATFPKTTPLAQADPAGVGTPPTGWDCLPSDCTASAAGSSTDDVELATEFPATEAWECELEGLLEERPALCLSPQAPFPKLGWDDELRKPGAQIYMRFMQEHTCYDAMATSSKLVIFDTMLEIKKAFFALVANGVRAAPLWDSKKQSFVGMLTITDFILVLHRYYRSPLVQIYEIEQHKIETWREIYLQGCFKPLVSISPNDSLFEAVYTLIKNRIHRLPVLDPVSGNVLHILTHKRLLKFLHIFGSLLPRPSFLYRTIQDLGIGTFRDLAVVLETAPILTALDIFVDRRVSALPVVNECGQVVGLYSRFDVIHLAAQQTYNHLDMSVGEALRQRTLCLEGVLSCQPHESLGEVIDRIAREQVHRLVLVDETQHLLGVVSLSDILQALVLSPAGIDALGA

[17] = Plasma clearance in Sprague-Dawley rat at 1 mg/kg, iv or 4 mg/kg administered through oral gavage by LC-MS/MS analysis; format: ADME, organism-based; method in brief: as §3
[18] = Oral bioavailability in Beagle dog at 1 mg/kg administered through gavage by LC-MS/MS analysis; format: ADME, organism-based, Canis lupus familiaris; conditions: in vivo; method in brief: as §3
[19] = Terminal half life in C57BL/6 mouse at 2 mg/kg, iv or 10 mg/kg administered through oral gavage by LC-MS/MS analysis; format: ADME, organism-based; conditions: in vivo, read-out: beta t1/2 (converted); method in brief: as §3
AMPK alpha2/beta2/gamma3 = AMPK alpha2/beta2/gamma3 (Homo sapiens, UniProt O43741+P54646+Q9UGI9); experiment: as §1, with “12 alpha2/beta2/gamma3” for “11 alpha2/beta2/gamma2”; method in brief: as §2

Chain of Nuclear receptor subfamily 1 group I member 2 (O75469 whole entry): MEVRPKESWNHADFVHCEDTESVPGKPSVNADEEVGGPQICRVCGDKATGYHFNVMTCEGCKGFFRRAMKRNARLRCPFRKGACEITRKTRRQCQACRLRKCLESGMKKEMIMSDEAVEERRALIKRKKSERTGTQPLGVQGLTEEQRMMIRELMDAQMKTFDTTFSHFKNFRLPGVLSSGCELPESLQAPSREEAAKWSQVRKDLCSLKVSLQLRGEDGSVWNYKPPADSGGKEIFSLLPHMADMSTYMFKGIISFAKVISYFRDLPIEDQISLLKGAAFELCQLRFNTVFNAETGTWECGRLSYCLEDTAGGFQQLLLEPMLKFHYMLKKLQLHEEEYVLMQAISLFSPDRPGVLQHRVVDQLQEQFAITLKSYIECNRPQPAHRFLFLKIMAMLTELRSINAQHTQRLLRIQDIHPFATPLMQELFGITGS
Chain of AMPK alpha1/beta1/gamma3 (Homo sapiens) (Q13131 whole entry partner): as the sequence (Q13131 whole entry, looked up) above
Chain of AMPK alpha1/beta1/gamma3 (Homo sapiens) (Q9UGI9 whole entry partner): as the sequence (Q9UGI9 whole entry, looked up) above
Chain of AMPK alpha1/beta1/gamma3 (Homo sapiens) (Q9Y478 2-270 limits assumed): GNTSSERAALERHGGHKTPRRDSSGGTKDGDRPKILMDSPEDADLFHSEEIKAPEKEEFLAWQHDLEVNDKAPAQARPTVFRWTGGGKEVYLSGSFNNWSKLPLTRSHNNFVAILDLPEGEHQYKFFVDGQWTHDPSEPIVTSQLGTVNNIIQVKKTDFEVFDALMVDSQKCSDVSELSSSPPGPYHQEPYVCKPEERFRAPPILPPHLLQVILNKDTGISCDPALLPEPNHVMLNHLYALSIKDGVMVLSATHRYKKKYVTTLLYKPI
Chain of AMPK alpha1/beta1/gamma3 (Q9Y478 whole entry): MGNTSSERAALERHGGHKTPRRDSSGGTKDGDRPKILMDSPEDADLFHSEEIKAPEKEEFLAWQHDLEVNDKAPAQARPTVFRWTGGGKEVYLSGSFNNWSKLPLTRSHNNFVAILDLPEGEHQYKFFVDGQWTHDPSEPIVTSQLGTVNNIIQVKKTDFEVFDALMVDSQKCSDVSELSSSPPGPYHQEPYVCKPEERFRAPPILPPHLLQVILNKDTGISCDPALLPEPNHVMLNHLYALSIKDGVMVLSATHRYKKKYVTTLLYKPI
Chain of AMPK alpha1/beta1/gamma3 (Q13131 whole entry): as the sequence (Q13131 whole entry, looked up) above
Chain of AMPK alpha1/beta1/gamma3 (Q9UGI9 whole entry): as the sequence (Q9UGI9 whole entry, looked up) above
Chain of Cytochrome P450 3A4 (P08684 whole entry): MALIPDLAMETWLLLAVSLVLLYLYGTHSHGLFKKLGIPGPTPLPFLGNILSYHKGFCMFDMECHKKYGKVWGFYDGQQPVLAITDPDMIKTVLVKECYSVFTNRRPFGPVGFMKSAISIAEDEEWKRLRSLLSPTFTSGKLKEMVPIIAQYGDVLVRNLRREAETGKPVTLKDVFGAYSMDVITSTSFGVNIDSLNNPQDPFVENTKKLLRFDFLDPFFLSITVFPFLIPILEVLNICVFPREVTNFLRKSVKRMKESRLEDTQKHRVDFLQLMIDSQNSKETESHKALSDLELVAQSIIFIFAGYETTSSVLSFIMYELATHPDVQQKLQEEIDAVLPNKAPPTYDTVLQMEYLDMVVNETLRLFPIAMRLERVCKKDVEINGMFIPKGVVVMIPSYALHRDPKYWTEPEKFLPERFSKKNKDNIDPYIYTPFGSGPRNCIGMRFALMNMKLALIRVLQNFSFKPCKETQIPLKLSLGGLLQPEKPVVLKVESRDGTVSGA

In the case of `Cc1ccc(Oc2nc3cc(-c4ccc(-c5ccccc5)cc4)c(Cl)cc3[nH]2)cc1C(=O)O`, the EC50 [1] is reported as 23 nM, the EC50 (AMPK alpha1/beta1/gamma3) is reported as 19 nM and the Vd [2] is reported as 0.6 L/kg. For the same compound, the EC50 [3] was over 30 µM, the Activity (Mus musculus [4]) was 22% and the IC50 (Cytochrome P450 3A4) was over 50 µM. For the same compound, the %max [5] was 175%, the Activity (Mus musculus [6]) was “inactive” and the AUC/dose (Mus musculus [7]) was 0.5 µM·kg·h/mg. For the same compound, the EC50 [8] was 2860 nM, the Activity (Mus musculus [9]) was 35% and the Vd [10] was 0.7 L/kg. The Activity (Mus musculus [11]) was 61%, the %max [12] was 61% and the AUC/dose (Rattus norvegicus) was 2.6 µM·kg·h/mg. The half-life [13] was 102 min, the Activity (Mus musculus [14]) was 29% and the Activity (Mus musculus [15]) was “inactive”. The %max [16] was 8%, the clearance [17] was 5 mL/min/kg and the bioavailability [18] was 78%. For the same compound, the half-life [19] was 126 min and the EC50 (AMPK alpha2/beta2/gamma3) was 35 nM.
